This note sets out measurements from ChEMBL document CHEMBL1126841, “Synthesis and structure-activity relationships of 1-acyl-4-((2-methyl-3-pyridyl)cyanomethyl)piperazines as PAF antagonists” (J Med Chem, 1993).

One may read the IC50 as the point on the concentration scale where inhibition reaches its midpoint. Higher therefore signals a need for much substance.

Test [1] is filed under the species Oryctolagus cuniculus. The test is described as follows: In vitro inhibition of PAF-induced platelet aggregation in male rabbits.
The nature of test [2]: Inhibition of PAF-induced platelet aggregation.
For test [3], the target named is Platelet-activating factor receptor (Mus musculus) (UniProt Q62035). The test is described as follows: Dose required to inhibit PAF-induced mortality by 50% in mice. To be noted: Mus sp. The class given is functional. The gist of the method:
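Male Swiss mice (22-26 g), groups of 10; test compound given po (20 mL/kg), controls 1% Tween 80. 60 min later, C18-PAF 100 µg/kg plus propanolol 1 mg/kg injected into a lateral tail vein. Mortality scored 2 h after PAF; % inhibition vs controls. ID50 from linear regression of one curve, ≥4 points. Initial dose 3 mg/kg; further doses only if >50% inhibition.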

Test [4] has as its target Platelet-activating factor receptor (Rattus norvegicus) (UniProt P46002). Kind of test: Intravenous dose required to reduce the arterial blood pressure caused by PAF by 50% in rats. The format is functional. The gist of the method: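 Male Sprague-Dawley rats (180-220 g) under pentobarbital anesthesia (50 mg/kg ip); carotid blood pressure recorded. Compound in saline given iv (femoral vein) 3 min before PAF 0.5 µg/kg iv; controls got vehicle. % inhibition of hypotension vs controls. ID50 from linear regression of one curve, ≥4 doses, each the mean of ≥2 independent experiments.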

Test [5] has as its system Mus musculus. The test is described as follows: Tested for dose required to inhibit antigen-induced mortality by 50 % when administered perorally in active anaphylactic shock (AAS) mice. The format is functional. To be noted: po, read-out: ID50 (the source's name). An outline of the steps:
(§1)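 Male Swiss mice (30 g, groups of 10) were sensitized by ip injection of 1 mL saline containing 1 mg bovine serum albumin, then challenged with BSA. Compound was given iv 5 min or po 30 min before challenge. Survival was recorded 60 min after BSA. ID50 (dose inhibiting mortality by 50%) was obtained by linear regression of a single curve of at least four points.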

Test [6] concerns Rattus norvegicus. The test is described as follows: Tested for dose required to inhibit endotoxin-induced mortality by 50 % when administered perorally in endotoxin-induced mortality (EIM) in rats. The format is functional. Particulars: po, read-out: ID50 (the source's name). An outline of the steps:
(§2)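 Groups of 10 male Sprague-Dawley rats (150-175 g) were dosed iv (saline vehicle) 5 min or po (1% Tween 80 vehicle) 30 min before tail-vein injection of E. coli 0127:B8 endotoxin, 5 mg/kg. Mortality was scored at 7 days versus vehicle controls. ID50 was obtained by linear regression of a single curve of at least four points.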

Test [7] has as its system Mus musculus. The test is described as follows: Tested for dose required to inhibit endotoxin-induced mortality by 50 % when administered intravenously in endotoxin-induced mortality (EIM) mice. To be noted: iv, read-out: ID50 (the source's name). The format is functional. An outline of the steps: (§3)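 Groups of 10 male Swiss mice (22-26 g) were dosed iv (saline vehicle) 5 min or po (1% Tween 80 vehicle) 30 min before tail-vein injection of E. coli 0111:B4 endotoxin, 20 mg/kg. Mortality was scored at 7 days versus vehicle controls. ID50 was obtained by linear regression of a single curve of at least four points.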

For test [8], the system named is Mus musculus. The test is described as follows: Tested for dose required to inhibit endotoxin-induced mortality by 50 % when administered perorally in endotoxin-induced mortality (EIM) mice. The class given is functional. To be noted: po, read-out: ID50 (the source's name). The gist of the method:
as §3

Test [9] has as its system Mus musculus. Kind of test: Tested for dose required to inhibit antigen-induced mortality by 50 % when administered intravenously in active anaphylactic shock (AAS) mice. Particulars: iv, read-out: ID50 (the source's name). The class given is functional. An outline of the steps: as §1
For test [10], the system named is Rattus norvegicus. The test is described as follows: Tested for dose required to inhibit endotoxin-induced mortality by 50 % when administered intravenously in endotoxin-induced mortality (EIM) in rats. The format is functional. Particulars: iv, read-out: ID50 (the source's name). An outline of the steps: as §2
Test [11] relates to Rattus norvegicus. Kind of test: Tested for dose required to inhibit endotoxin-induced mortality by 50 % when administered perorally in endotoxin-induced mortality (EIM) rats. To be noted: po, read-out: ID50 (the source's name). The class given is functional. The gist of the method:
as §2

Test [12] deals with Rattus norvegicus. The test is described as follows: Tested for dose required to inhibit endotoxin-induced mortality by 50 % when administered intravenously in endotoxin-induced mortality (EIM) rats. The class given is functional. To be noted: iv, read-out: ID50 (the source's name). The gist of the method:
as §2

Test [13] deals with Mus musculus. The test is described as follows: Tested for dose required to inhibit antigen-induced mortality by 50 % when administered perorally in active anaphylactic shock (AAS) mice. The class given is functional. Particulars: po, read-out: ID50 (the source's name). The gist of the method: as §1
Test [14] relates to Mus musculus. The test is described as follows: Tested for dose required to inhibit antigen-induced mortality by 50 % when administered intravenously in active anaphylactic shock (AAS) mice. The format is functional. Particulars: iv, read-out: ID50 (the source's name). The gist of the method: as §1
For test [15], the species on record is Oryctolagus cuniculus. The test is described as follows: In vitro inhibition of PAF-induced platelet aggregation in male rabbits. The format is functional. The gist of the method: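 Platelet-rich plasma from blood spun 250 g, 10 min, 4 °C, diluted with platelet-poor plasma (3000 g, 10 min) to 3.5 × 10^5 platelets/mm3. Aggregation induced with C18-PAF 1.5 × 10^-8 M and read on a dual-channel aggregometer. IC50 as 50% inhibition of maximal aggregation, by linear regression of one curve, ≥4 points, each the mean of 1-3 independent experiments.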

Platelet-activating factor receptor (Rattus norvegicus), sequence (P46002 whole entry): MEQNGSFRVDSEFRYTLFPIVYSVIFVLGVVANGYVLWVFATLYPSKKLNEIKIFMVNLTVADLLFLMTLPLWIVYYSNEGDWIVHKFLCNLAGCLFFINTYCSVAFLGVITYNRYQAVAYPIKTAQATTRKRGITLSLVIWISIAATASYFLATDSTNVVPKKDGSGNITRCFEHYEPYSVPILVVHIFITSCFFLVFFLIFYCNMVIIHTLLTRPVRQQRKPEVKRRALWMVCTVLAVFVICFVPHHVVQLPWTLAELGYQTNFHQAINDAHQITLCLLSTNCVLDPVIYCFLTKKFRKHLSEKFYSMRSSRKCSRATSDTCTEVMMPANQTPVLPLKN
Platelet-activating factor receptor (Mus musculus), sequence (Q62035 whole entry): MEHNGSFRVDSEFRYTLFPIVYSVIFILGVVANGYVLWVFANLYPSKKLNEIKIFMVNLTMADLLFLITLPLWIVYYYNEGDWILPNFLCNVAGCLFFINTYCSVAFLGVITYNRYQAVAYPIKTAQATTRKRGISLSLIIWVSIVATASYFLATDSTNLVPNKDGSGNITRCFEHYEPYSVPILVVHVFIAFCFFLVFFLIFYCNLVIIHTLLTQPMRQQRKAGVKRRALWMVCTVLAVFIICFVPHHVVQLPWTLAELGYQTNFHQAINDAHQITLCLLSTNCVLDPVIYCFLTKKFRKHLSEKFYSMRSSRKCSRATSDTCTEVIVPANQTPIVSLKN

In turn, `N#CC(c1cccnc1)N1CCN(C(=O)C=C(c2ccccc2)c2ccccc2)CC1` (stereo unspecified) returned an IC50 in the test filed under Oryctolagus cuniculus [1] of 10 nM.
Regarding `N#CC(c1cccnc1)N1CCN(C(=O)CC(c2ccccc2)c2ccccc2)CC1` (stereo unspecified), in test [2], 20 nM corresponded to half-maximal inhibition (IC50).
As for `Cc1ncccc1C(C#N)N1CCN(C(=O)CNC(c2ccccc2)c2ccccc2)CC1` (stereo unspecified), the ID50 worked out at 0.3 mg/kg in test [3] and 0.021 mg/kg in test [4]. Besides, the ED50 in the test with Mus musculus [5] came to 2.7 mg/kg; with Rattus norvegicus [6] it was 1.4 mg/kg; in the test on Mus musculus [7] it was 1.4 mg/kg; in the test with Mus musculus [8], 9 mg/kg; with Mus musculus [9], 0.51 mg/kg; in the test with Rattus norvegicus [10], 0.28 mg/kg.
Consider `Cc1nnc2n1-c1sc(CCC(=O)N3CCOCC3)cc1C(c1ccccc1Cl)=NC2` [APAFANT], for which the ED50 with Rattus norvegicus [11] was 1.4 mg/kg; in the test on Mus musculus [7], 1.7 mg/kg; in the test on Rattus norvegicus [12], 0.47 mg/kg; with Mus musculus [8], 13.2 mg/kg; in the test with Mus musculus [13], 0.8 mg/kg; in the test with Mus musculus [14], 1.7 mg/kg.
In [2], `N#CC(c1cccnc1)N1CCN(C(=O)CCNC(c2ccccc2)c2ccccc2)CC1` (stereo unspecified) had an IC50 of 53 nM.
In the case of `COC(=O)NC(CC(=O)N1CCN(C(C#N)c2cccnc2C)CC1)c1ccccc1` (stereo unspecified), the ED50 came to 1 mg/kg in the test with Rattus norvegicus [11]; 1.7 mg/kg in the test on Mus musculus [7]; 0.11 mg/kg in the test on Rattus norvegicus [12]; 7.5 mg/kg with Mus musculus [8]; 2.7 mg/kg in the test with Mus musculus [13]; 0.19 mg/kg in the test on Mus musculus [14]. For the same molecule, the ID50 is 0.044 mg/kg in [3] and 0.015 mg/kg in test [4].
Turning to `N#CC(c1cccnc1)N1CCN(C(=O)CC(O)(c2ccccc2)c2ccccc2)CC1` (stereo unspecified), in the test listed under Oryctolagus cuniculus [1], half-maximal inhibition (IC50) was put at 21 nM.
In the case of `N#CC(c1cccnc1)N1CCN(C(=O)CNC(c2ccccc2)c2ccccc2)CC1` (stereo unspecified), the results for the ID50 in test [3] and in test [4] were 5.9 mg/kg and 0.023 mg/kg, respectively. Moreover, the IC50 in test [2] was 9.1 nM.
For the molecule `Cc1ncccc1C(C#N)N1CCN(C(=O)CC(c2ccccc2)N2C(=O)CCC2=O)CC1` (stereo unspecified), the results for the ID50 in [3] and in [4] were 0.71 mg/kg and 0.042 mg/kg, respectively. Moreover, the IC50 in the test listed under Oryctolagus cuniculus [15] was 69 nM.
For `Cc1ncccc1C(C#N)N1CCN(C(=O)CC(Nc2ccccc2)c2ccccc2)CC1` (stereo unspecified), the figures for the ID50 in test [3] and in test [4] were 0.27 mg/kg and 0.042 mg/kg, respectively.
For `Cc1ncccc1C(C#N)N1CCN(C(=O)CC(c2ccccc2)N(C)Cc2ccccc2)CC1` (stereo unspecified) the same measures were > 3 mg/kg and 0.024 mg/kg.
